# Screening results deposited in PubChem by Broad Institute.
# This is a sample that favours compounds with a hit; in the whole collection about 5.8% have one here.
# IDH1 R132H inh: IDH1 R132H (human) inhibition; AID 624101; actives 0.18% (n = 70,000); inhibition, % at 10 µM; IDH1 R132H reductase, diaphorase/resazurin fluorescence, 60 min; in the data active = inhibition above about 34%; inconclusive = no clear call, values can overlap the other calls; inactive = below about 11%;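 also: 0% = DMSO and 100% = no enzyme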
# T cruzi growth-1: inhibitors of T. cruzi proliferation | actives 5.9% (n = 77,000) | inhibition, % at 8.34 µM | T. cruzi beta-gal in NIH3T3, GalScreen luminescence, 90 h;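 active = mean inhibition above about 93%, with at least 55% of replicates each passing it, limit read from the data, passing the limit was not always enough; inconclusive = only one of those two conditions holds; inactive = neither condition holds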
# KDM4C inh: KDM4C (human) demethylase inhibition | Q9H3R0 | GST-KDM4C 2-372, H3K9me3 peptide, LANCE TR-FRET | inhibition, % at 12.5 µM | actives 0.15% (n = 96,000) | AID 720574;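 active = mean replicate inhibition above about 25%, with at least 55% of replicates also reaching it, limit read from the data, passing the limit was not always enough; inconclusive = only one of those two conditions met; inactive = neither condition met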
# Target sequence (Q9H3R0 2-372 limits assumed): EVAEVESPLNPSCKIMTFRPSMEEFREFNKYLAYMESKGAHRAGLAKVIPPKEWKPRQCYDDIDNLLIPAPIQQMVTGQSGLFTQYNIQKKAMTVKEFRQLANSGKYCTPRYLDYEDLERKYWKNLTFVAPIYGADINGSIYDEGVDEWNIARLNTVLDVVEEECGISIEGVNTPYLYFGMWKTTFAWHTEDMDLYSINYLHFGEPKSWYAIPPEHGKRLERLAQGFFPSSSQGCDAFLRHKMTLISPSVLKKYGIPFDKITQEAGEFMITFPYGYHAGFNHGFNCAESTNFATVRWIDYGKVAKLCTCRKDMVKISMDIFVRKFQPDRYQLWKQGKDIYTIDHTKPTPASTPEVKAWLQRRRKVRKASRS
#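 System – N-terminal GST-fused human GASC-1 (KDM4C) fragment, residues 2-372 · Input – enzyme final amount 10 nM · Technique – LANCE TR-FRET, Eu antibody, ULight-streptavidin, EDTA, ex 340 nm, em 618/671 nm · Medium – HEPES buffer, pH 7.5, plus ascorbate · Incubation – enzyme reaction 30 min, then detection 60 min, both room temperature · Reagent – H3K9me3 peptide with Fe(II)/2OG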
# Pf Dd2 inh: P. falciparum Dd2 growth inhibition; SYBR Green, 72 h; hits give low values; activity change, % at 10 µM; actives 2.3% (n = 94,000); AID 1159554; in the data active = activity change below about -80%; inconclusive = no clear call, values can overlap the other calls
# T cruzi growth-2: Trypanosoma cruzi proliferation inhibition; T. cruzi beta-gal in NIH3T3, GalScreen luminescence, 90 h; inhibition, % at 8.35 µM; shares compounds with T cruzi growth-1; AID 651739; actives 72% (n = 5,600);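 active = mean replicate inhibition above about 95% and at least 55% of replicates individually reaching it, limit read from the data; inconclusive = only one of the two criteria is met; inactive = neither criterion is met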
# T cruzi growth-3: inhibitors of T. cruzi proliferation; shares compounds with T cruzi growth-1; actives 21% (n = 5,600); AID 651740; T. cruzi beta-gal in NIH3T3, GalScreen luminescence, 90 h; inhibition, % at 2.09 µM;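 active = mean inhibition above about 95%, with at least 55% of replicates also reaching it, limit read from the data; inconclusive = meets just one of the two conditions; inactive = meets neither condition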;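 also: plate controls were neutral control median for no effect and positive control median for full effect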
# NIH3T3 tox: NIH/3T3 (mouse) viability loss. NIH/3T3 viability, CellTiter-Glo ATP luminescence, 90 h. actives 14% (n = 5,600). cytotoxicity (signal decrease), % at 8.35 µM. shares compounds with T cruzi growth-1. AID 651742;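 active = mean signal decrease across replicates above about 35% based on untreated-well scatter, with enough replicates individually passing, limit read from the data; inconclusive = no rule stated though some were filed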;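 also: 0% = median of neutral control wells and 100% = median of positive control wells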
# NIH3T3 tox 2: kills mouse NIH/3T3 fibroblasts; shares compounds with T cruzi growth-1; NIH/3T3 viability, CellTiter-Glo ATP luminescence, 90 h; inhibition, % at 24.9 µM; actives 56% (n = 5,600); AID 651744;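 active = mean loss of cell viability signal at or above a set limit, and enough replicates individually reaching it; inconclusive = meets only the mean limit or only the replicate share; inactive = meets neither condition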;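 also: 0% = median of neutral control wells and 100% = median of positive control wells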
# Starred values were filed as active, the others as inactive; u = inconclusive; x = no result shown.
SMILES,IDH1 R132H inh,T cruzi growth-1,KDM4C inh,Pf Dd2 inh,T cruzi growth-2,T cruzi growth-3,NIH3T3 tox,NIH3T3 tox 2
Cc1ncc([N+](=O)[O-])n1Cc1n[nH]c(=S)n1C,0,x,x,x,x,x,x,x
COc1ccc(CN(C)C[C@@H]2OCCCC[C@@H](C)Oc3ccc(NS(=O)(=O)c4ccc(Cl)cc4)cc3C(=O)N([C@H](C)CO)C[C@H]2C)cc1,0,u,-1,-56,105*,84,27,103*
CC(C)NC(=O)Nc1ccc2c(c1)CC(=O)N([C@H](C)CO)C[C@H](C)[C@H](CN(C)Cc1ccc(Oc3ccccc3)cc1)O2,1,71,0,-42,x,x,x,x
CO[C@@H]1CN(C)C(=O)c2ccc(NC(=O)c3nc4ccccc4s3)cc2OC[C@@H](C)N(Cc2ccncc2)C[C@@H]1C,4,x,0,-72,x,x,x,x
Cc1ccccc1-c1nc(SCC(=O)Nc2sc3c(c2C#N)CCCC3)n[nH]1,0,x,x,x,x,x,x,x
CC(C)CC#Cc1ccc2c(c1)O[C@@H](CN(C)C(=O)CC1CC1)[C@@H](C)CN([C@@H](C)CO)S2(=O)=O,-1,x,-1,-37,x,x,x,x
O=C(NCC1CC1)[C@@H]1[C@@H](CO)[C@@H]2Cn3c(ccc(-c4cncnc4)c3=O)[C@@H]2N1C(=O)NC1CCCC1,x,-29,2,x,x,x,x,x
COc1ccc(S(=O)(=O)N(C)C[C@@H]2Oc3cc(C#CC4CC4)ccc3S(=O)(=O)N([C@H](C)CO)C[C@@H]2C)cc1,-2,109*,0,-54,104*,85,12,25*
C[C@@H]1CCCCO[C@H](CN(C)S(=O)(=O)c2cccs2)[C@H](C)CN([C@@H](C)CO)C(=O)c2cc(NC(=O)Nc3ccc(F)cc3)ccc2O1,x,59,6,-53,x,x,x,x
COc1cc(C(=O)NC2(C(F)(F)F)C(=O)N(CC3CCCO3)C3=C2C(=O)CC(C)(C)C3)cc(OC)c1OC (stereo unspecified),0,x,x,x,x,x,x,x
N#C[C@@H]1N[C@H](CO)[C@H]1c1ccc(C2=CCCC2)cc1,x,101*,0,23,89,-1,-26,-1
C[C@@H]1CN([C@@H](C)CO)C(=O)c2cc(NC(=O)CCC(F)(F)F)ccc2O[C@@H](C)CCCCO[C@@H]1CN(C)S(=O)(=O)c1cccs1,1,39,1,-63,x,x,x,x
O=[N+]([O-])c1cccc(NC(=S)NCCn2cc(Cl)cn2)c1,0,x,x,x,x,x,x,x
CC(C)C#Cc1ccc2c(c1)O[C@@H](CN(C)Cc1ccccc1)[C@@H](C)CN([C@@H](C)CO)S2(=O)=O,-1,106*,0,-56,101*,95,21,103*
COc1ccccc1-c1ccc2c(c1)O[C@@H](CN(C)S(=O)(=O)c1ccc(C)cc1)[C@@H](C)CN([C@H](C)CO)S2(=O)=O,-2,126*,1,-46,103*,87,24,37*
Cc1ccc(S(=O)(=O)N(C)C[C@H]2OCCCC[C@H](C)Oc3ccc(NC(=O)Nc4ccccc4)cc3C(=O)N([C@H](C)CO)C[C@H]2C)cc1,x,u,2,-88*,111*,32,-3,-4
COc1ccc(S(=O)(=O)Nc2cccc3c2O[C@@H](CN(C)Cc2ccc(Cl)c(Cl)c2)[C@H](C)CN([C@@H](C)CO)C3=O)cc1,1,102*,0,-39,110*,1,14,18
COc1cc2c(cc1NC(=O)CSc1nnc(-c3cnccn3)n1-c1ccccc1)oc1ccccc12,1,x,x,x,x,x,x,x
C[C@@H]1CCCCO[C@H](CN(C)C(=O)Nc2ccc(C(F)(F)F)cc2)[C@@H](C)CN([C@@H](C)CO)C(=O)c2cc(NC(=O)Cc3ccccc3)ccc2O1,2,u,-1,-89*,101*,114*,2,u
COc1ccc(CN(C)C[C@@H]2Oc3ccc(NS(=O)(=O)c4ccc(Cl)cc4)cc3CC(=O)N([C@H](C)CO)C[C@H]2C)cc1,1,101*,1,-9,113*,84,-2,-8
C[C@H](CO)N1C[C@H](C)[C@@H](CN(C)Cc2ccc3c(c2)OCO3)Oc2ccc(N(C)C)cc2CC1=O,-2,133*,1,-7,105*,90,25,31*
CN1c2ccc(-c3ccccc3F)cc2[C@@H]2[C@@H](CCN2C(=O)c2ccccn2)[C@H]1CO,x,116*,1,-54,106*,55,-1,24
CC(C)C#Cc1ccc([C@H]2[C@@H](C#N)N(C(=O)C3CCC3)[C@H]2CO)cc1,x,98*,-4,-61,100*,88,0,37*
CCCNC(=O)[C@H]1[C@H](CO)[C@H]2Cn3c(ccc(-c4ccccc4)c3=O)[C@@H]1N2C(=O)CC1CC1,x,106*,0,-14,82,3,3,-8
Cc1ccnc(NC(c2ccc([N+](=O)[O-])cc2)c2ccc3ccc(C)nc3c2O)c1 (stereo unspecified),1,x,x,x,x,x,x,x
SMILES,IDH1 R132H inh,T cruzi growth-1,KDM4C inh,Pf Dd2 inh,T cruzi growth-2,T cruzi growth-3,NIH3T3 tox,NIH3T3 tox 2
CC(C(=O)Nc1cccc2ccccc12)N(c1ccc(Cl)cc1)S(C)(=O)=O (stereo unspecified),1,x,x,x,x,x,x,x
O=C(CSc1nc2c(c(C(F)(F)F)n1)CCCC2)Nc1cccc(Cl)c1Cl,0,x,x,x,x,x,x,x
Cc1ccc2ccc(C(Nc3ccccn3)c3c(F)cccc3Cl)c(O)c2n1 (stereo unspecified),0,x,x,x,x,x,x,x
CCS(=O)(=O)N1CC2(C1)CN(S(=O)(=O)c1ccc(C)cc1)[C@@H](CO)c1[nH]c3cc(OC)ccc3c12,x,x,0,-77,x,x,x,x
Cc1noc(C)c1S(=O)(=O)N(C)C[C@H]1OCCCC[C@@H](C)Oc2ccc(NC(=O)Nc3ccc(C(F)(F)F)cc3)cc2C(=O)N([C@@H](C)CO)C[C@@H]1C,2,99*,0,-94*,106*,116*,30,35*
CC(C)(C)S(=O)N1Cc2cc(C(=O)NCCCN3CCOCC3)nc(-c3cccc(C#CCC4CCCC4)c3)c2[C@@H]1CCO (stereo partly specified),-1,u,-2,-74,100*,82,42*,105*
O=S(=O)(c1ccccc1F)N1CCCCN2[C@H](C1)[C@@H](c1ccc(-c3cccnc3)cc1)[C@@H]2CO,x,76,4,22,x,x,x,x
CCC(Sc1nnc(-c2ccc([N+](=O)[O-])cc2)n1C)C(=O)Nc1ccc(Br)cc1 (stereo unspecified),0,x,x,x,x,x,x,x
